From ChEMBL document CHEMBL2311288, “Discovery of liver-targeted inhibitors of stearoyl-CoA desaturase (SCD1)” (Bioorg Med Chem Lett, 2013)
pIC50: −log10 of the molar value.

Columns and labels:
[1] = Drug level in liver in rat at 10 mg/kg measured after 6 hrs; format: ADME, organism-based; design: dose 10 mg/kg; settings: read-out: Drug uptake
In short: (§1)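 Rats were given a single 10 mg/kg dose. Plasma exposure (AUC, Cmax) was determined, and drug concentrations in plasma, brain and liver were measured at 6 h post-dose. The liver/plasma ratio was taken from the 6 h levels.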

[2] = Ratio of drug level in liver to plasma of rat at 10 mg/kg measured after 6 hrs; format: ADME, organism-based; design: dose 10 mg/kg; in short: as §1
[3] = Cmax in rat at 10 mg/kg; format: ADME, organism-based; design: dose 10 mg/kg; settings: in vivo; in short: as §1
[4] = Plasma concentration in rat at 10 mg/kg measured after 6 hrs; format: ADME, organism-based; design: dose 10 mg/kg; in short: as §1
Acyl-CoA desaturase 1 = molecular target: T1, Acyl-CoA desaturase 1 (Rattus norvegicus, UniProt P07308); experiment: Inhibition of rat SCD1 by rat microsomal assay
T1 sequence (P07308 whole entry): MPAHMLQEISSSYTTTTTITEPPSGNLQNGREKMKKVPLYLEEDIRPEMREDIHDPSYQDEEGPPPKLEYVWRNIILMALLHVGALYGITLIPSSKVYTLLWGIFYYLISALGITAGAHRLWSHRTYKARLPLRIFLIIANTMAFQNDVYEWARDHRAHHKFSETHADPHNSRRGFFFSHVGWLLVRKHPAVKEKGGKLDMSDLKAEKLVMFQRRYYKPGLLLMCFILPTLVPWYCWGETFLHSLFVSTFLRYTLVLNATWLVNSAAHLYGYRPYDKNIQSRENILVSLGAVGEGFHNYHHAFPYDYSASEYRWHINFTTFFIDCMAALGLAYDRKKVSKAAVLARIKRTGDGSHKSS
In short: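 Microsomal desaturase activity was measured in 100 mM Tris HCl pH 7.3 with 2 mM NADH and [9,10-3H]stearoyl-CoA for 15 min at room temperature. The reaction was stopped on ice with trichloroacetic acid, then passed through activated charcoal, and tritium in the filtrate was counted. Compounds were tested in 2% DMSO final. Percent inhibition = (total−sample)/(total−blank)×100, with the blank set by 10⁻⁴ M of a standard inhibitor.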

Rattus norvegicus = experiment: AUC in rat at 10 mg/kg; format: ADME, organism-based, Plasma; design: dose 10 mg/kg; settings: in vivo; in short: as §1

SMILES	pIC50 (Acyl-CoA desaturase 1)	other results
N#Cc1cnc(N2CCC3(CC2)CCN(Cc2cccc(C(F)(F)F)c2)c2ccccc2O3)s1	9.00	concentration at 6 h [1]: 1510 ng/g; Kp at 6 h [2]: 20; Cmax [3]: 105 ng/g; concentration at 6 h [4]: 72 ng/g; AUC (Rattus norvegicus): 383 ng·h/g
O=C(NCCC1CC1)c1ccc(N2CCC3(CC2)CCN(Cc2cccc(C(F)(F)F)c2)c2ccccc2O3)nc1	7.92	concentration at 6 h [1]: < 10 ng/g; Cmax [3]: 45 ng/g; AUC (Rattus norvegicus): 23 ng·h/g
O=C(O)c1ccc(N2CCC3(CC2)CCN(Cc2cccc(C(F)(F)F)c2)c2ccccc2O3)nn1	5.33	
CC(=O)NCC(=O)N1CCC2(CC1)CCN(CC(C)C)c1ccccc1O2	< 5.00	
CC(C)(C)c1ccc(CC(=O)N2CCC3(CC2)CCN(CC#N)c2ccccc2O3)cc1	6.36	
Fc1cccc2c1CCC1(CCN(c3ccc(-c4nnc(Cc5cccnc5)o4)nn3)CC1)O2	8.70	
CC(=O)NCC(=O)N1CCC2(CC1)CCN(Cc1ccc(C(C)(C)C)cc1)c1ccccc1O2	7.77	concentration at 6 h [1]: 2670 ng/g; Kp at 6 h [2]: 13; Cmax [3]: 1100 ng/g; concentration at 6 h [4]: 210 ng/g; AUC (Rattus norvegicus): 3464 ng·h/g
CC(C)(C)c1ccc(CN2CCC3(CCN(C(=O)CNC(=O)c4ccco4)CC3)Oc3ccccc32)cc1	7.72	
CCCNC(=O)c1ccc(N2CCC3(CC2)CCN(Cc2cccc(C(F)(F)F)c2)c2ccccc2O3)nn1	6.89	
O=C(NCC(=O)N1CCC2(CC1)CCN(Cc1cccc(C(F)(F)F)c1)c1ccccc1O2)c1ccccc1	5.59	
CC(=O)NCC(=O)N1CCC2(CC1)CCN(Cc1cccc(C(F)(F)F)c1)c1ccccc1O2	7.49	
O=C(NCCC1CC1)c1cnc(N2CCC3(CC2)CCN(Cc2cccc(C(F)(F)F)c2)c2ccccc2O3)s1	6.03	
CC(C)(C)c1ccc(CN2CCC3(CCN(c4ccc(C(=O)NCCC5CC5)nn4)CC3)Oc3ccccc32)cc1	7.40	
CC(=O)NCC(=O)N1CCC2(CC1)CCN(CCc1ccccc1)c1ccccc1O2	5.80	
O=C(NCCC1CC1)c1ccc(N2CCC3(CC2)CCN(Cc2cccc(C(F)(F)F)c2)c2ccccc2O3)cc1	5.66	
CC(=O)NCC(=O)N1CCC2(CC1)CCN(c1ccccc1)c1ccccc1O2	< 5.00	
CC(=O)NCC(=O)N1CCC2(CC1)CCN(Cc1ccccc1)c1ccccc1O2	5.92	
CNC(=O)c1cnc(N2CCC3(CC2)CCN(Cc2ccc(C(C)(C)C)cc2)c2ccccc2O3)s1	8.40	
CC(=O)NCC(=O)N1CCC2(CC1)CCN(Cc1cccc(OC(F)(F)F)c1)c1ccccc1O2	6.17	
COc1cccc(CN2CCC3(CCN(C(=O)CNC(C)=O)CC3)Oc3ccccc32)c1	5.74	
CC(=O)NCC(=O)N1CCC2(CC1)CCN(Cc1ccccc1C)c1ccccc1O2	5.92	
CCCN1CCC2(CCN(C(=O)CNC(C)=O)CC2)Oc2ccccc21	< 5.00	
